Active and inactive are the calls of the source. The rule behind the calls is not given here.
How the values were obtained:
T-cell = assay: The concentration of the antiviral compound required to inhibit HIV RNA synthesis by 90%. viral RNA was quantified by sandwich hybridization assay; not active; format: functional, cell-based
Summary of the method: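 Susceptible T-cell lines grown in individual microtiter wells were infected with HIV. Cell-associated viral RNA was measured by RNA hybridization 3 days after infection. […] Assay SD was <±37%. Cytotoxicity was scored separately by tetrazolium dye metabolism, because RNA assay results are valid only at non-cytotoxic doses.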

[1] = target: T1, Human immunodeficiency virus type 1 protease (Human immunodeficiency virus 1, UniProt Q72874); assay: Binding affinity was evaluated on HIV Protease enzyme; not active
Summary of the method: (§1)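 Cleavage products were separated by anion-exchange HPLC and the product quantified by fluorescence. Each compound was assayed at least twice and the mean reported; assay SD <±40%.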

[2] = target: T1, Human immunodeficiency virus type 1 protease; assay: Binding affinity was evaluated with recombinant single chain dimeric HIV protease enzyme with a fluorescent substrate; not active; summary of the method: as §1

| Compound | IC90 (T-cell) | Ki [1] | Ki [2] |
| --- | --- | --- | --- |
| CC1(C)O[C@@H]2[C@@H](O1)[C@@H](Cc1ccccc1)N(Cc1cccc(C(=O)O)c1)C(=O)N(Cc1cccc(C(=O)O)c1)[C@@H]2Cc1ccccc1 | inactive | Not Active | Not Active |
| CC1(C)O[C@@H]2[C@@H](O1)[C@@H](Cc1ccccc1)N(Cc1cccc(C#N)c1)C(=O)N(Cc1cccc(C#N)c1)[C@@H]2Cc1ccccc1 | inactive | Not Active | Not Active |

Reference: ChEMBL document CHEMBL1129454, “HIV protease inhibitory bis-benzamide cyclic ureas: a quantitative structure-activity relationship analysis” (J Med Chem, 1996)
